Results on 10 compounds are retold here after ChEMBL document CHEMBL1129788, “Synthesis and biological activity of 3- and 5-amino derivatives of pyridine-2-carboxaldehyde thiosemicarbazone” (J Med Chem, 1996).

The test system of assay [1] is Mus musculus. Description: Average change in body weight from onset to termination of therapy(daily dosage 40 mg/kg). Type of assay: functional.
Assay [2] addresses T1, Ribonucleoside-diphosphate reductase subunit M2 (Homo sapiens, UniProt P31350).
T1 sequence (P31350 whole entry): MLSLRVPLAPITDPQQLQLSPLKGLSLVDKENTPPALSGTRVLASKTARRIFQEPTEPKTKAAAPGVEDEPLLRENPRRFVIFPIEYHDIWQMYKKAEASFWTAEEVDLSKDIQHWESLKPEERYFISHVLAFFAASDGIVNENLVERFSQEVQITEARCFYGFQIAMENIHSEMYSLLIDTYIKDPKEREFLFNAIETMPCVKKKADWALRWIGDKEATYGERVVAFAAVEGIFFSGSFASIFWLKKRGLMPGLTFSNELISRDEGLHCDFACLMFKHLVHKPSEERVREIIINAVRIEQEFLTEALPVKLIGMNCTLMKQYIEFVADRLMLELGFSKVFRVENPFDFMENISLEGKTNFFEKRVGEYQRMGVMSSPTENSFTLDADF
Description: Inhibitory activity against CDP reductase. The method in brief: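 Ribonucleoside diphosphate reductase prepared as non-heme iron and effector-binding subunits. IC50 is 50% inhibition, the mean of two separate determinations.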

Assay [3] has as its system Mus musculus. Briefly: T/C(100) represents the ratio of the survival time of treated to control animals x 100(daily dosage 80 mg/kg). It is filed as functional.
The test system of assay [4] is Mus musculus. Briefly: Average survival time includes only those mice that died prior to day 60(daily dosage 80 mg/kg).
The species entered for assay [5] is Mus musculus. Briefly: Long time survivors(out of 5) are the number of mice that survived for > 60 days relative to the total number of treated mice. Type of assay: functional.
A further assay has as its system L1210. Description: Compound was tested for inhibition of L1210 cells growth in culture. Type of assay: functional, cell-based. To be noted: Mus musculus. The method in brief: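 L1210 cells seeded at 2000/well; test agents added 24 h later at various concentrations (at least five per agent). Growth read colorimetrically after adding phenazine methosulfate, with 2-3 h incubation at 37 °C and reading at 492 nm. IC50 is the concentration giving 50% growth inhibition.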

For assay [6], the system named is Mus musculus. Description: Average survival time includes only those mice that died prior to day 60(daily dosage 40 mg/kg).
Assay [7] concerns Mus musculus. Description: T/C(100) represents the ratio of the survival time of treated to control animals x 100(daily dosage 40 mg/kg). Type of assay: functional.
The test system of assay [8] is Mus musculus. Briefly: Average survival time includes only those mice that died prior to day 60(daily dosage 40 mg/kg). It is filed as functional.
Assay [9] concerns Mus musculus. Briefly: T/C(100) represents the ratio of the survival time of treated to control animals x 100(daily dosage 60 mg/kg). Type of assay: functional.
Assay [10] concerns Mus musculus. Briefly: Average survival time includes only those mice that died prior to day 60(daily dosage 60 mg/kg).
The subject of assay [11] is Mus musculus. Briefly: Average survival time includes only those mice that died prior to day 80(daily dosage 40 mg/kg). It is filed as functional.
Where [12] appears, read: dose 80 mg/kg, in the assay text read “daily dosage 80 mg/kg” for “daily dosage 40 mg/kg”.
[13] abbreviates: dose 60 mg/kg, in the assay text read “daily dosage 60 mg/kg” for “daily dosage 40 mg/kg”.

Turning to `C=CCNc1cccnc1/C=N/N=C(/N)S`, in the assay on Mus musculus [1] (setting [12]), the Weight was -2.6%. Further, the IC50 in assay [2] was 1.7 µM; in the assay on L1210, above 10 µM. The T/C in the assay with Mus musculus [3] came out at 126. In the assay with Mus musculus [4], the Average survival was determined as 10.1 days. The same compound had a Survivors in the assay listed under Mus musculus [5] of 0.
Take `CCCCNc1ccc(/C=N/N=C(/N)S)nc1`: in the assay on Mus musculus [1] (dose 40 mg/kg), the Weight was -4%. Also, the Average survival in the assay on Mus musculus [6] was found to be 9.2 days. The IC50 in [2] was 2.5 µM; with L1210, 7.8 µM. The compound also registered a Survivors in the assay filed under Mus musculus [5] of 0. Moreover, the T/C with Mus musculus [7] was found to be 115.
Turning to `CNc1ccc(/C=N/N=C(/N)S)nc1`, the Weight with Mus musculus [1] (setting [13]) is given as -4.4%. The figures for the IC50 (in assay [2]; in the assay with L1210) were 1.3 µM and 2.4 µM, respectively. The Average survival in the assay on Mus musculus [8] was found to be 17.8 days. Moreover, the Survivors in the assay filed under Mus musculus [5] was determined as 0. Moreover, in the assay on Mus musculus [9], the T/C was found to be 223.
As to `CCNc1ccc(/C=N/N=C(/N)S)nc1`, the Weight in the assay on Mus musculus [1] (setting [12]) is on record as -3.4%. Besides, the IC50 in assay [2] worked out at 1 µM; in the assay with L1210 it was 3.4 µM. The T/C in the assay with Mus musculus [3] was 204. The compound also displayed an Average survival in the assay on Mus musculus [4] of 16.3 days. Further, the Survivors in the assay filed under Mus musculus [5] stood at 0.
Take `N/C(S)=N/N=C/c1ncc(N)cc1N`: the Weight with Mus musculus [1] (setting [13]) is -17.1%. For the same compound, the IC50 came out at 9 µM in [2] and 1.1 µM in the assay on L1210. Besides, in the assay on Mus musculus [8], the Average survival came out at 10.8 days. Further, in the assay listed under Mus musculus [5], the Survivors amounted to 2. In addition, the T/C with Mus musculus [9] was 135.
`CNc1cccnc1/C=N/N=C(/N)S`: the Weight with Mus musculus [1] (dose 40 mg/kg) is reported as -2.9%. In addition, the Average survival with Mus musculus [6] was found to be 11.8 days. The IC50 is 1 µM in assay [2] and 1.5 µM in the assay with L1210. In the assay listed under Mus musculus [5], this compound came in with a Survivors of 0. Further, the T/C with Mus musculus [7] was 148.
Take `C=CCNc1ccc(/C=N/N=C(/N)S)nc1`: the IC50 in [2] came to 1.4 µM; in the assay with L1210, 4.4 µM. Besides, in the assay on Mus musculus [8], the Average survival was 17.2 days. The Survivors in the assay listed under Mus musculus [5] was 0. Moreover, the T/C in the assay on Mus musculus [9] is on record as 215.
As for `CCCNc1ccc(/C=N/N=C(/N)S)nc1`, in the assay on Mus musculus [1] (setting [13]), the Weight is -5.2%. For the same compound, the IC50 is 1.4 µM in [2] and 5.1 µM in the assay on L1210. The same compound registered an Average survival in the assay with Mus musculus [10] of 11.7 days. The Survivors in the assay listed under Mus musculus [5] was 0. In addition, the T/C in the assay on Mus musculus [9] is recorded as 146.
On to `NCc1ccc(/C=N/N=C(/N)S)nc1`, for which the Weight in the assay with Mus musculus [1] (setting [12]) is -2.4%. The figures for the IC50 (in assay [2]; in the assay with L1210) were 2.5 µM and 2.1 µM, respectively. In the assay with Mus musculus [11], this compound displayed an Average survival of 13.4 days. The T/C in the assay with Mus musculus [3] came out at 168. In the assay filed under Mus musculus [5], this compound gave a Survivors of 1.
Turning to `N/C(S)=N/N=C/c1cc(CN2CCOCC2)c(N)cn1`, the Weight with Mus musculus [1] (dose 40 mg/kg) is -3.5%. The compound further showed an Average survival with Mus musculus [6] of 10 days. In addition, the IC50 in [2] is 11 µM; in the assay on L1210, above 10 µM. In the assay filed under Mus musculus [5], this compound displayed a Survivors of 0. For the same compound, the T/C in the assay with Mus musculus [7] is 125.

One may read the IC50 as the concentration that gives 50% inhibition. Read a low IC50 as greater potency.
